# Laboratory results reported in ChEMBL document CHEMBL4689842, “EUbOPEN Chemogenomics Library wave 1” (2021).
# Tests used:
# Format in all cases: toxicity, cell-based
# Fibroblast = test: Multiplex assay against human fibroblast
# Outline: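 Tubulin, mitochondrial-mass and membrane-permeability phenotypes are per cents of healthy-nucleus cells. Cells were gated by CellPathfinder machine learning into Hoechst high-intensity objects or normal cells, normal cells into healthy, pyknosed or fragmented nuclei, and pyknosed cells into mitotic or apoptotic. Before that, live cells stained at seeding with Hoechst33342, BioTracker Green Microtubule Cytoskeleton Dye, MitoTracker Red and Annexin V Alexa Fluor 680 were imaged on a CQ1 microscope at 37°C and 5% CO2 after compound addition.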
# HEK-293T = test: Incucyte cell viability with HEK293T; details: human, 10 µM, compound concentration 10 uM; further: filed as whole numbers so only -1 and 0 and 1 occur
# U2OS = test: Incucyte cell viability with U2OS; details: human, 10 µM, compound concentration 10 uM; further: filed as whole numbers so only -1 and 0 and 1 occur
# [1] = 12 h, 1 µM, compound concentration 1 uM, replicate 1
# [2] = 12 h, 1 µM, compound concentration 1 uM, replicate 2
# [3] = 12 h, 10 µM, compound concentration 10 uM, replicate 1
# [4] = 12 h, 10 µM, compound concentration 10 uM, replicate 2
# [5] = 24 h, 1 µM, compound concentration 1 uM, replicate 1
# [6] = 24 h, 1 µM, compound concentration 1 uM, replicate 2
# [7] = 24 h, 10 µM, compound concentration 10 uM, replicate 1
# [8] = 24 h, 10 µM, compound concentration 10 uM, replicate 2
# [9] = 6 h, replicate number 1, timepoint 6 hours
# [10] = 12 h, replicate number 1, timepoint 12 hours
# [11] = 18 h, replicate number 1, timepoint 18 hours
# [12] = 24 h, replicate number 1, timepoint 24 hours
smiles,measurement,setting,value
Cl.Cl.NC1(c2ccc(-c3nc4ccn5c(=O)[nH]nc5c4cc3-c3ccccc3)cc2)CCC1,Population Apoptotic (%),Fibroblast; [1],71%
same,Population Fragmented Nuclei (%),Fibroblast; [1],35%
same,Population Healthy Nuclei (%),Fibroblast; [1],48%
same,Population Hoechst High Intensity Objects (%),Fibroblast; [1],42%
same,Population Membrane Permeable-Phenotype (%),Fibroblast; [1],4%
same,Population Mitotic Cells (%),Fibroblast; [1],28%
same,Population Normal (%),Fibroblast; [1],57%
same,Population Pyknosed Nuclei (%),Fibroblast; [1],15%
same,Population Tubulin-Different-Phenotype (%),Fibroblast; [1],6%
same,Total Cell Count,Fibroblast; [1],437
same,Population Apoptotic (%),Fibroblast; [2],87%
same,Population Fragmented Nuclei (%),Fibroblast; [2],55%
same,Population Healthy Nuclei (%),Fibroblast; [2],35%
same,Population Hoechst High Intensity Objects (%),Fibroblast; [2],45%
same,Population Membrane Permeable-Phenotype (%),Fibroblast; [2],19%
same,Population Mitochondria Different-Phenotype (%),Fibroblast; [2],0%
same,Population Mitotic Cells (%),Fibroblast; [2],12%
same,Population Normal (%),Fibroblast; [2],54%
same,Population Pyknosed Nuclei (%),Fibroblast; [2],9%
same,Population Tubulin-Different-Phenotype (%),Fibroblast; [2],16%
same,Total Cell Count,Fibroblast; [2],161
same,Population Apoptotic (%),Fibroblast; [3],37%
same,Population Fragmented Nuclei (%),Fibroblast; [3],19%
same,Population Healthy Nuclei (%),Fibroblast; [3],38%
same,Population Hoechst High Intensity Objects (%),Fibroblast; [3],49%
same,Population Membrane Permeable-Phenotype (%),Fibroblast; [3],7%
same,Population Mitochondria Different-Phenotype (%),Fibroblast; [3],4%
same,Population Mitotic Cells (%),Fibroblast; [3],62%
same,Population Normal (%),Fibroblast; [3],50%
same,Population Pyknosed Nuclei (%),Fibroblast; [3],41%
same,Population Tubulin-Different-Phenotype (%),Fibroblast; [3],42%
same,Total Cell Count,Fibroblast; [3],610
same,Population Apoptotic (%),Fibroblast; [4],80%
same,Population Fragmented Nuclei (%),Fibroblast; [4],71%
same,Population Healthy Nuclei (%),Fibroblast; [4],14%
same,Population Hoechst High Intensity Objects (%),Fibroblast; [4],69%
same,Population Membrane Permeable-Phenotype (%),Fibroblast; [4],0%
same,Population Mitochondria Different-Phenotype (%),Fibroblast; [4],40%
same,Population Mitotic Cells (%),Fibroblast; [4],20%
same,Population Normal (%),Fibroblast; [4],30%
same,Population Pyknosed Nuclei (%),Fibroblast; [4],14%
same,Population Tubulin-Different-Phenotype (%),Fibroblast; [4],20%
same,Total Cell Count,Fibroblast; [4],114
same,Population Apoptotic (%),Fibroblast; [5],45%
same,Population Fragmented Nuclei (%),Fibroblast; [5],33%
same,Population Healthy Nuclei (%),Fibroblast; [5],51%
same,Population Hoechst High Intensity Objects (%),Fibroblast; [5],49%
same,Population Membrane Permeable-Phenotype (%),Fibroblast; [5],1%
same,Population Mitochondria Different-Phenotype (%),Fibroblast; [5],1%
same,Population Mitotic Cells (%),Fibroblast; [5],54%
same,Population Normal (%),Fibroblast; [5],50%
same,Population Pyknosed Nuclei (%),Fibroblast; [5],15%
same,Population Tubulin-Different-Phenotype (%),Fibroblast; [5],9%
same,Total Cell Count,Fibroblast; [5],428
same,Population Apoptotic (%),Fibroblast; [6],57%
same,Population Fragmented Nuclei (%),Fibroblast; [6],57%
same,Population Healthy Nuclei (%),Fibroblast; [6],32%
same,Population Hoechst High Intensity Objects (%),Fibroblast; [6],51%
same,Population Membrane Permeable-Phenotype (%),Fibroblast; [6],8%
same,Population Mitochondria Different-Phenotype (%),Fibroblast; [6],0%
same,Population Mitotic Cells (%),Fibroblast; [6],42%
same,Population Normal (%),Fibroblast; [6],48%
same,Population Pyknosed Nuclei (%),Fibroblast; [6],9%
same,Population Tubulin-Different-Phenotype (%),Fibroblast; [6],16%
same,Total Cell Count,Fibroblast; [6],157
same,Population Apoptotic (%),Fibroblast; [7],24%
same,Population Fragmented Nuclei (%),Fibroblast; [7],17%
same,Population Healthy Nuclei (%),Fibroblast; [7],38%
same,Population Hoechst High Intensity Objects (%),Fibroblast; [7],53%
same,Population Membrane Permeable-Phenotype (%),Fibroblast; [7],5%
same,Population Mitochondria Different-Phenotype (%),Fibroblast; [7],10%
same,Population Mitotic Cells (%),Fibroblast; [7],75%
same,Population Normal (%),Fibroblast; [7],46%
same,Population Pyknosed Nuclei (%),Fibroblast; [7],44%
same,Population Tubulin-Different-Phenotype (%),Fibroblast; [7],42%
same,Total Cell Count,Fibroblast; [7],622
same,Population Apoptotic (%),Fibroblast; [8],83%
same,Population Fragmented Nuclei (%),Fibroblast; [8],70%
same,Population Healthy Nuclei (%),Fibroblast; [8],14%
same,Population Hoechst High Intensity Objects (%),Fibroblast; [8],57%
same,Population Membrane Permeable-Phenotype (%),Fibroblast; [8],50%
same,Population Mitochondria Different-Phenotype (%),Fibroblast; [8],33%
same,Population Mitotic Cells (%),Fibroblast; [8],16%
same,Population Normal (%),Fibroblast; [8],42%
same,Population Pyknosed Nuclei (%),Fibroblast; [8],14%
same,Population Tubulin-Different-Phenotype (%),Fibroblast; [8],16%
same,Total Cell Count,Fibroblast; [8],97
same,Growth Rate,HEK-293T; [9],0
same,Growth Rate,HEK-293T; [10],0
same,Growth Rate,HEK-293T; [11],0
same,Growth Rate,HEK-293T; [12],0
same,Growth Rate,"U2OS; 0 h, replicate number 1, timepoint 0 hours",0
same,Growth Rate,U2OS; [9],1
same,Growth Rate,U2OS; [10],1
same,Growth Rate,U2OS; [11],1
same,Growth Rate,U2OS; [12],1
